The results in this text go back to ChEMBL document CHEMBL3632600, “Novel arylalkylamine compounds exhibits potent selective antiparasitic activity against Leishmania major” (Bioorg Med Chem Lett, 2015).

Assay [1] relates to Leishmania major. The assay can be described thus: Antileishmanial activity against promastigote stage of Leishmania major Friedlin clone V1 assessed as parasite survival after 72 hrs by luciferase reporter gene assay. Particulars: Friedlin clone V1, 72 h, read-out: LD50 (the source's name). Format: functional. The method in brief:
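Luciferase-expressing L. major Friedlin clone V1 promastigotes exposed to compound for 72 h; Amphotericin B served as positive control. Lethality is expressed as LD50.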

The next assay relates to LLC-MK2. Nature of the assay: Cytotoxicity against monkey LLC-MK2 cells after 96 hrs by Alamar Blue assay. Format: cell-based. Particulars: Macaca mulatta, LLC-MK2, 96 h.
A further assay has as its system U2OS. Nature of the assay: Cytotoxicity against human U2OS cells after 96 hrs by Alamar Blue assay. Type of assay: cell-based.
Assay [2] has as its system Leishmania major. Nature of the assay: Antileishmanial activity against amastigote stage of Leishmania major in starch-activated mouse intraperitoneal macrophages assessed as inhibition of intracellular parasite proliferation at 5 uM after 48 hrs by annexin-V 488/DAPI staining-based microplate confocal microscopic analysis relative to control. Type of assay: functional. The method in brief:
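Macrophages infected 24 h after plating with L. major metacyclic promastigotes at 10 parasites per cell, then treated 48 h at 5 µM. Fixed, stained with annexin-V 488 and DAPI; infected cells (5 or more amastigotes per macrophage) and amastigotes counted by high-content confocal imaging. Negative control 1% DMSO; positive control amphotericin B 25 µM.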

Assay [3] deals with Leishmania major. Nature of the assay: Antileishmanial activity against promastigote stage of Leishmania major assessed as induction of intracellular reactive oxygen species generation at 3 uM preincubated for 24 hrs followed by H2DCFDA probe addition measured after 20 mins by fluorescence microplate reader analysis relative to vehicle-treated control. Type of assay: functional. The method in brief:
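L. major promastigotes exposed 24 h (3 µM for the single-concentration read). H2DCFDA then added and incubated a further 20 min at 37 °C; fluorescence read on a microplate reader and expressed relative to 1% DMSO vehicle. Medium-only also served as negative control; hydrogen peroxide 100 µM as positive control.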

The next assay relates to RAW264.7. The assay can be described thus: Cytotoxicity against mouse Raw264.7 cells after 96 hrs by Alamar Blue assay. Format: cell-based. Particulars: RAW264.7, 96 h.
Assay [4] in a line: Cytotoxicity against mouse intraperitoneal macrophages after 48 hrs by Alamar Blue assay. Type of assay: cell-based. As to conditions: Peritoneal macrophage cell.

SMILES strings stand for the structures.

`O=C(O)c1ccc(NC2CCCCC2)c(NCc2ccccc2)c1`: the LC50 with Leishmania major [1] is over 10 µM.

Consider `CCOC(=O)c1ccc(NC2CCCCC2)c(N)c1`, for which the LC50 in the assay with Leishmania major [1] came to 28.8 µM. The molecule further displayed an IC50 with LLC-MK2 of over 240 µM. As to `CCOC(=O)c1ccc(NC2CCCCC2)c(NCc2ccc(C(=O)OC)cc2)c1`, the LC50 with Leishmania major [1] is over 10 µM.

Consider `CCOC(=O)c1ccc(NC2CCCCC2)c(NCc2ccc(OC)cc2)c1`, for which the LC50 in the assay with Leishmania major [1] is over 10 µM. Still for that read-out and setting: with `CCOC(=O)c1ccc(NC2CCCCC2)c(NCc2ccc(F)c(C#N)c2)c1` the figure was over 10 µM. Regarding `CCOC(=O)c1ccc(NC2CCCCC2)c(NCc2ccccc2)c1`, the half-maximal inhibitory concentration (IC50) (with U2OS; in the assay on RAW264.7; in assay [4]) was over 80 µM throughout. Further, the inhibition at 5 µM with Leishmania major [2] is 80%. Further, in the assay with Leishmania major [1], the LC50 was found to be 3.34 µM. Also, the “fold change (FC)” value in the assay on Leishmania major [3] is 1.75. With `CCOC(=O)c1ccc(NC2CCCCC2)c(N(Cc2ccccc2)Cc2ccccc2)c1`, the LC50 with Leishmania major [1] was over 10 µM.

Take `CCOC(=O)c1ccc(NC2CCCCC2)c(NCc2cccc(Cl)c2)c1`: in the assay on Leishmania major [1], the LC50 is over 10 µM. Still for that read-out and setting: with `CCOC(=O)c1ccc(NC2CCCCC2)c(NCc2cc(F)cc(Br)c2)c1` the figure was over 10 µM; with `CCOC(=O)c1ccc(NC2CCCCC2)c(NCc2ccc([N+](=O)[O-])cc2)c1`, over 10 µM. The same measure, in the same setting: with `CCOC(=O)c1ccc(NC23CC4CC(CC(C4)C2)C3)c(NCc2ccncn2)c1` the figure was over 10 µM; with `CCOC(=O)c1ccc(NC2CCCCC2)c(NCc2cccc(F)c2)c1`, over 10 µM. On the same count and under the same terms, in the case of `Nc1cc(C(=O)OCCN2CCOCC2)ccc1NC1CCCCC1` it was over 10 µM. In the case of `CCCCCCCCCCOC(=O)c1cc(N)c(NC2CCCCC2)cc1F`, the LC50 in the assay with Leishmania major [1] was over 10 µM.

With `CCOC(=O)c1ccc(NC2CCCCC2)c([N+](=O)[O-])c1`, the LC50 in the assay on Leishmania major [1] is over 10 µM. The same measure, in the same setting: with `CCOC(=O)c1ccc(NC2CCC(C(C)(C)C)CC2)c(NCc2ccncn2)c1` (stereo not drawn) the figure was 4.92 µM. On to `CCOC(=O)c1ccc(NC2CCCCC2)c(NCc2ccc(C#N)cc2)c1`, for which, in the assay with Leishmania major [1], the LC50 is over 10 µM.

For the molecule `CCOC(=O)c1ccc(NC2CCCCC2)c(NCc2ccccc2[N+](=O)[O-])c1`, the LC50 in the assay with Leishmania major [1] is over 10 µM. Same read-out and setting: in the case of `CCOC(=O)c1ccc(NC2CCCCC2)c(NC(=O)OC)c1` it was over 10 µM; in that of `CCOC(=O)c1ccc(NC2CCCCC2)c(NCc2cccc(OC)c2)c1`, 4.98 µM; in that of `CCOC(=O)c1cc(N)c(NC2CCCCC2)cc1F`, over 10 µM. The same measure, in the same setting: in the case of `CCOC(=O)c1ccc(N[C@H]2CC[C@H](N)CC2)c(N)c1` it was over 10 µM; in that of `CCOC(=O)c1cnc(NC2CCCCC2)c(N)c1`, over 10 µM; in that of `CCOC(=O)c1ccc(NC2CCOCC2)c(N)c1`, over 10 µM.

Consider `CCOC(=O)c1ccc(NC2CCC(C(C)(C)C)CC2)c(NCc2ccccc2)c1` (stereo not drawn), for which the LC50 in the assay on Leishmania major [1] was over 10 µM. The same measure, in the same setting: in the case of `CCOC(=O)c1ccc(NC23CC4CC(CC(C4)C2)C3)c(NCc2ccccc2)c1` it was over 10 µM; in that of `CCOC(=O)c1cc(NCc2ccncn2)c(NC2CCCCC2)cc1F`, 9.49 µM.
